From ChEMBL document CHEMBL4680191, “Discovery of novel akt1 inhibitor induces autophagy associated death in hepatocellular carcinoma cells” (Eur J Med Chem, 2020)
Activity calls are given as the source filed them. The rule behind the calls is not given here.

How the values were obtained:
[1] = target: cAMP-dependent protein kinase catalytic subunit alpha (Homo sapiens) (UniProt P17612); assay: Inhibition of full length human PKAcalpha assessed as remaining activity at 1 uM using LRRASLG as substrate incubated for 40 mins by scintillation counting method relative to control
Procedure, shortened: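 Run as an outsourced KinaseProfiler service, with human PKA and Akt1, Akt2 and Akt3 in the same panel. Each compound was tested at a single 1 µM concentration, and the result is reported as kinase activity remaining, as a percentage of control.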

[2] = Effect on total AKT level in human Huh-7 cells xenografted in nude mouse at 20 to 50 mg/kg, ip up to 15 days by immunohistochemical analysis; assay type: ADME, organism-based; settings: in vivo, 360 h, dose 20-50 mg/kg, time <=15 day
Procedure, shortened: (§1)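 Tumors came from Huh-7 xenografted nude mice dosed intraperitoneally at 25 or 50 mg/Kg for 15 days. For IHC, sections underwent microwave antigen retrieval (EDTA pH 8.0 or citrate pH 6.0), then primary antibody at 37 °C for 30-40 min. HRP polymer/secondary was applied for 30 min, with DAB development and control IgG.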

[3] = tested on: Huh-7; assay: Antitumour activity against human Huh-7 cells xenografted in nude mouse assessed as decrease in Ki-67 at […], ip up to 15 days by immunohistochemical analysis; assay type: functional, organism-based; settings: time day <=15
Procedure, shortened: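 Subcutaneous Huh-7 xenografts in nude mice were dosed intraperitoneally at 25 or 50 mg/kg and followed over days 1–15. For IHC, tumour sections had microwave antigen retrieval in EDTA (pH 8.0) or citrate (pH 6.0) buffer. They were incubated with primary antibody at 37 °C for 30–40 min, then secondary antibody with HRP polymer for 30 min, and developed with DAB. Normal IgG served as negative control.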

[4] = tested on: HepG2; assay: Cytotoxicity against human HepG2 cells assessed as reduction in cell viability by MTT assay; assay type: functional, cell-based
Procedure, shortened: (§2)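 Hepatoma cells were grown in DMEM with 10% FBS and streptomycin, then treated with compounds. Viability was read by MTT.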

[5] = tested on: Huh-7; assay: Induction of autophagy in human Huh-7 cells assessed as increase in p62/SQSTM1 protein expression at 0.1 to 0.2 uM by Western blot analysis; assay type: functional, cell-based; settings: dose 0.1-0.2 µM
Procedure, shortened: (§3)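 Huh-7 cells were treated with or without compound. Total protein extracts were separated by SDS-PAGE and transferred to PVDF. Membranes were probed with primary antibodies, then HRP-conjugated secondary antibody (1:10,000), and detected by enhanced chemiluminescence.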

[6] = tested on: Huh-7; assay: Antitumour activity against human Huh-7 cells xenografted in nude mouse assessed as reduction in tumour weight at […], ip up to 15 days; assay type: functional, organism-based; settings: time day <=15
[7] = tested on: Huh-7; assay: Induction of autophagy in human Huh-7 cells assessed as decrease in m-TOR phosphorylation at 0.1 to 0.2 uM by Western blot analysis; assay type: functional, cell-based; settings: dose 0.1-0.2 µM; procedure, shortened: as §3
[8] = tested on: Huh-7; assay: Induction of autophagy in human Huh-7 cells assessed as reduction in cathepsin D activity at 0.2 uM in presence of 3-MA; assay type: functional, cell-based
[9] = tested on: RAC-gamma serine/threonine-protein kinase (Homo sapiens), Q9Y243 [S472D]; assay: Inhibition of full length human Akt3 S472D mutant assessed as remaining activity at 1 uM using GRPRTSSFAEGKK as substrate incubated for 40 mins by scintillation counting method relative to control
Procedure, shortened: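 Eurofins KinaseProfiler kinase assay on human Akt1, Akt2 and Akt3. Compounds were tested at 1 µM. Residual kinase activity is reported as % of control.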

[10] = tested on: Huh-7; assay: Induction of apoptosis in human Huh-7 cells assessed as necrotic cells at 0.1 uM by Annexin V/propidium iodide staining based flow cytometric analysis (reference value: 0.59%); assay type: functional
[11] = tested on: Huh-7; assay: Induction of apoptosis in human Huh-7 cells assessed as upregulation of cytochromeC protein expression at 0.1 to 0.2 uM by Western blot analysis; assay type: functional, cell-based; settings: dose 0.1-0.2 µM; procedure, shortened: as §3
[12] = tested on: Huh-7; assay: Induction of apoptosis in human Huh-7 cells assessed as late apoptotic cells at 0.2 uM by Annexin V/propidium iodide staining based flow cytometric analysis (reference value: 3.15%); assay type: functional
[13] = tested on: Huh-7; assay: Antitumour activity against human Huh-7 cells xenografted in nude mouse assessed as reduction in tumour growth at […], ip up to 15 days; assay type: functional, organism-based; settings: time day <=15
Procedure, shortened: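 Nude mice bearing subcutaneous Huh-7 xenografts received 25 or 50 mg/Kg compound intraperitoneally. Tumor volume was followed from day 1 to day 15, with excised tumors weighed at the end. Body weight was also monitored.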

[14] = tested on: Huh-7; assay: Induction of autophagy in human Huh-7 cells assessed as reduction in cathepsin B activity at 0.2 uM in presence of Baf-A1; assay type: functional, cell-based
[15] = tested on: Huh-7; assay: Induction of autophagy in human Huh-7 cells harboring GFP-LC3 assessed as increase in number of the autophagosome puncta at 0.2 uM after 6 hrs; assay type: functional, cell-based
Procedure, shortened: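 GFP-LC3-transfected cells were exposed to saline or compound for 6 h, then fixed with paraformaldehyde. Autophagosome puncta were scored by fluorescence of accumulated GFP-LC3.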

[16] = target: RAC-gamma serine/threonine-protein kinase (Homo sapiens, UniProt Q9Y243, S472D); assay: Inhibition of full length human Akt3 S472D mutant using GRPRTSSFAEGKK as substrate incubated for 40 mins by scintillation counting method
Procedure, shortened: (§4)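 Eurofins KinaseProfiler enzymatic assay on human Akt isoforms. IC50 values are the mean of at least three independent replicates ± standard deviation.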

[17] = tested on: Huh-7; assay: Antitumour activity against human Huh-7 cells xenografted in nude mouse assessed as increase in apoptotic cells at […], ip up to 15 days by TUNEL assay; assay type: functional, organism-based; settings: time day <=15
Procedure, shortened: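 Tumor sections came from Huh-7 xenografted nude mice given 25 or 50 mg/Kg intraperitoneally over 15 days. Apoptotic cells were detected by TUNEL staining.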

[18] = tested on: Huh-7; assay: Cytotoxicity against human Huh-7 cells assessed as reduction in cell viability by MTT assay; assay type: functional, cell-based; procedure, shortened: as §2
[19] = Inhibition of full length human Akt1 […] mutant using GRPRTSSFAEGKK as substrate incubated for 40 mins by scintillation counting method; procedure, shortened: as §4
[20] = tested on: SMMC-7721; assay: Cytotoxicity against human SMMC-7721 cells assessed as reduction in cell viability by MTT assay; assay type: functional, cell-based; procedure, shortened: as §2
[21] = tested on: Hep 3B2; assay: Cytotoxicity against human Hep3B cells assessed as reduction in cell viability by MTT assay; assay type: functional, cell-based; procedure, shortened: as §2
[22] = tested on: Huh-7; assay: Induction of apoptosis in human Huh-7 cells assessed as necrotic cells at 0.2 uM by Annexin V/propidium iodide staining based flow cytometric analysis (reference value: 0.59%); assay type: functional
[23] = Effect on total AKT protein level in human Huh-7 cells at 0.1 to 0.2 uM by Western blot analysis; assay type: ADME, cell-based; settings: huh-7, 0.2 µM, dose 0.1-0.2 µM; procedure, shortened: as §3
[24] = tested on: Huh-7; assay: Antitumour activity against human Huh-7 cells xenografted in nude mouse assessed as decrease in phosphorylation of AKT at 20 to 50 mg/kg, ip up to 15 days by immunohistochemical analysis; assay type: functional, organism-based; settings: dose 20-50 mg/kg, time day <=15; procedure, shortened: as §1
[25] = tested on: Huh-7; assay: Induction of autophagy flux arrest in human Huh-7 cells assessed as reduction in LAMP1 at 0.2 uM by immunofluorescence staining based assay; assay type: functional, cell-based
Procedure, shortened: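 Huh-7 cells with or without 0.2 µM compound were immunofluorescently co-stained for LC3 (autophagosome) and LAMP1 (lysosome). Co-localization was assessed by fluorescence imaging.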

[26] = tested on: Huh-7; assay: Induction of autophagy in human Huh-7 cells assessed as reduction in cathepsin B activity at 0.2 uM in presence of 3-MA; assay type: functional, cell-based

Chain of RAC-gamma serine/threonine-protein kinase (Q9Y243 2-479 S472D limits assumed): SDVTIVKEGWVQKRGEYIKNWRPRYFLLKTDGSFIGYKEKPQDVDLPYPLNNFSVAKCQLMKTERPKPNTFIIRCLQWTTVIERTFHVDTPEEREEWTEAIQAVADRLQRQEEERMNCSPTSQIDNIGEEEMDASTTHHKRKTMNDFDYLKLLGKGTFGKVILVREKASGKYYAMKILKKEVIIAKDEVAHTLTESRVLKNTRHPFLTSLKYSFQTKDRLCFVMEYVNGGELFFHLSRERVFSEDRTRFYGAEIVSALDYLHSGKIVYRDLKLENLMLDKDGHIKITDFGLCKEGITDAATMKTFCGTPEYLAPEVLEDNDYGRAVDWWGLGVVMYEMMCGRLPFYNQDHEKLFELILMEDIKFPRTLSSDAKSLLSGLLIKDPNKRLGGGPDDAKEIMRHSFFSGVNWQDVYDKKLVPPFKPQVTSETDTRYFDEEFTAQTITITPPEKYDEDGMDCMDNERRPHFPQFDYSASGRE
Chain of RAC-gamma serine/threonine-protein kinase (Homo sapiens), Q9Y243 [S472D] (Q9Y243 whole entry S472D): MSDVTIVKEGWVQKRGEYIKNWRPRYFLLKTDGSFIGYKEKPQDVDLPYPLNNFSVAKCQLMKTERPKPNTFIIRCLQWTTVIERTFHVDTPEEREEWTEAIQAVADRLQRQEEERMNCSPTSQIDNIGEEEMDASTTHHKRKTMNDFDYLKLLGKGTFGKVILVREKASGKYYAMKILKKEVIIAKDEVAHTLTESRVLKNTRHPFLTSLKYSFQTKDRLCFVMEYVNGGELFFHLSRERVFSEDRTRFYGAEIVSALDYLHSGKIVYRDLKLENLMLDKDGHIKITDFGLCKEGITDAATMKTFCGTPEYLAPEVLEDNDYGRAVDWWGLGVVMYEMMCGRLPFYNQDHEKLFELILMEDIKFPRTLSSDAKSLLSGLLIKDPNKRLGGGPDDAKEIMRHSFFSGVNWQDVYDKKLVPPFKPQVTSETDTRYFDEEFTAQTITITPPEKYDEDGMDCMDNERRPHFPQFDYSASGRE

In the case of `O=C(C(CNC1CCCC1)c1ccc(Cl)cc1)N1CCN(c2ncnc3sc4c(c23)CCC4)CC1` (stereo unspecified), the Activity [1] is reported as 35%, the Activity [2] is reported as “Non-Toxic” and the Activity [3] is reported as “Active”. The IC50 [4] was 183 nM, the Activity [5] was “Active” and the Activity [6] was “Active”. The Activity [7] was “Active”, the Activity [8] was “inactive” and the Activity [9] was 22%. For the same compound, the Activity [10] was 2.69%, the Activity [11] was “Active” and the Activity [12] was 9.13%. The Activity [13] was “Active”, the Activity [14] was “Active” and the Activity [15] was “Active”. For the same compound, the IC50 [16] was 129 nM, the Activity [17] was “Active” and the IC50 [18] was 76 nM. For the same compound, the IC50 [19] was 34 nM, the IC50 [20] was 386 nM and the IC50 [21] was 131 nM. For the same compound, the Activity [22] was 2.99%, the Activity [23] was “Non-Toxic” and the Activity [24] was “Active”. For the same compound, the Activity [25] was “Active” and the Activity [26] was “inactive”.
